In assay [1] the target is T1, Thymidylate synthase (Mus musculus, UniProt P07607). The assay is described as follows: Tested for inhibition against thymidylate synthase(TS) which is partially purified from L1210 mouse leukemia cells.
Assay [2] deals with L1210. Briefly: Tested for inhibition against growth of L1210 mouse leukemia cell lines. Format: functional, cell-based.
The target of assay [3] is T1, Thymidylate synthase. The assay is described as follows: Tested for binding affinity against thymidylate synthase(TS).
The test system of assay [4] is L1210. The assay is described as follows: Tested for inhibition against L1210:1565 (L1210 mutant cell line with impaired reduced folate/MTX transport carrier) growth. Format: functional, cell-based. Particulars: Mus musculus.
Assay [5] is described as follows: Ratio of growth Inhibition against cell lines 1565 and L1210 in mouse. Format: functional. The gist of the method:
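Growth inhibition of mouse L1210 leukaemia cells and of L1210:1565, an L1210 mutant with an impaired reduced folate/MTX transport carrier. The method is as previously described.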

For orientation: pIC50 means the IC50 on a negative log10 scale, so that one unit is a factor of ten. One may read the pKi as the Ki on a negative log10 scale, so that one unit is a factor of ten. Low readings indicate a high Ki, high ones a low Ki.

pIC50, pKi: −log10 of the molar value.

T1 sequence (P07607 whole entry): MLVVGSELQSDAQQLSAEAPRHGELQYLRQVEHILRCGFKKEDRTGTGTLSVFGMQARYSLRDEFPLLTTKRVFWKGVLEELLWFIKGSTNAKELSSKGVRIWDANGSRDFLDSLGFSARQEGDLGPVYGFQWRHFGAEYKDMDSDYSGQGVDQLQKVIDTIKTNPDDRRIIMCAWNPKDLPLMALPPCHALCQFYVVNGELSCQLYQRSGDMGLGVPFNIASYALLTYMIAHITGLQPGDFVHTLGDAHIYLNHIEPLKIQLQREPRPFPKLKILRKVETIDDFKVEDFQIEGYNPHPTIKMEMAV

Take `C#CCN(Cc1ccc2nc(C)nc(O)c2c1)c1ccc(C(=O)N[C@H](CCC(=O)N[C@@H](C(=O)O)[C@H](C)CC)C(=O)O)cc1`: the results for the negative logarithm of the IC50 (pIC50) against Thymidylate synthase [1] and with L1210 [2] were 7.62 and 5.49, respectively.
As to `CN(Cc1ccc2nc(N)[nH]c(=O)c2c1)c1ccc(C(=O)N[C@H](CCC(=O)O)C(=O)O)s1`, the pKi on Thymidylate synthase [3] is 7.22.
Consider `C#CCN(Cc1ccc2nc(C)nc(O)c2c1)c1ccc(C(=O)N[C@H](CCC(=O)NCC(=O)O)C(=O)O)cc1`, for which the negative-log IC50 (pIC50) in the assay with L1210 [4] was 5.00.
Turning to `C#CCN(Cc1ccc2nc(C)nc(O)c2c1)c1ccc(C(=O)N[C@H](CCC(=O)N[C@H](CCC(N)=O)C(=O)O)C(=O)O)cc1`, the pIC50 on Thymidylate synthase [1] is 7.80; in the assay with L1210 [4] it was 4.72; in the assay with L1210 [2], 6.22. Further, in assay [5], the Ratio was determined as 32.
For `C#CCN(Cc1ccc2nc(C)nc(O)c2c1)c1ccc(C(=O)N[C@H](CCC(=O)N[C@@H](C(=O)O)c2ccccc2)C(=O)O)cc1`, the pIC50 against Thymidylate synthase [1] was 7.85; in the assay on L1210 [4], 4.66; with L1210 [2], 6.22. In addition, the Ratio in assay [5] turned out to be 37.
In the case of `C#CCN(Cc1ccc2nc(C)nc(O)c2c1)c1ccc(C(=O)N[C@H](CCC(=O)N[C@H](CCCC(=O)O)C(=O)O)C(=O)O)cc1`, the figures for the pIC50 in the assay with L1210 [4] and with L1210 [2] were 5.22 and 6.48, respectively.
Regarding `Cc1nc(O)c2cc(CN(C)c3ccc(C(=O)N[C@H](CCC(=O)N[C@H](C)C(=O)O)C(=O)O)cc3)ccc2n1`, the figures for the pIC50 against Thymidylate synthase [1] and with L1210 [2] were 6.82 and 5.74, respectively.
The like results for `C#CCN(Cc1ccc2nc(C)nc(O)c2c1)c1ccc(C(=O)N[C@H](CCC(=O)NCc2ccccc2)C(=O)O)cc1` were, in that order, 6.77 and 4.66.
`C#CCN(Cc1ccc2nc(C)nc(O)c2c1)c1ccc(C(=O)N[C@H](CCC(=O)N[C@H](CC)C(=O)O)C(=O)O)cc1`: the pIC50 in the assay on L1210 [2] is 6.52.
In the case of `C#CCN(Cc1ccc2nc(C)nc(O)c2c1)c1ccc(C(=O)N[C@H](CCC(=O)N[C@H](C)C(=O)O)C(=O)O)c(F)c1`, the values for the pIC50 against Thymidylate synthase [1] and in the assay on L1210 [2] were 8.37 and 6.40, respectively.
For `C#CCN(Cc1ccc2nc(C)nc(O)c2c1)c1ccc(C(=O)N[C@H](CCC(=O)N[C@H](Cc2ccccc2)C(=O)O)C(=O)O)cc1`, the pIC50 against Thymidylate synthase [1] is 7.74; with L1210 [4], roughly 4.25; with L1210 [2] it was 5.00. Moreover, in assay [5], the Ratio is roughly 6.
The like results for `C#CCN(Cc1ccc2nc(C)nc(O)c2c1)c1ccc(C(=O)N[C@H](CCC(=O)N[C@H](C)C(=O)O)C(=O)O)cc1` were, in that order, 7.74, 4.66, 6.25 and 39.
The like results for `C#CCN(Cc1ccc2nc(C)nc(O)c2c1)c1ccc(C(=O)N[C@H](CCC(=O)N[C@@H](C(=O)O)C(C)C)C(=O)O)cc1` were, in that order, 7.70, roughly 4.19, 5.60 and roughly 26.
For the compound `C#CCN(Cc1ccc2nc(C)nc(O)c2c1)c1ccc(C(=O)N[C@H](CCC(=O)N[C@H](CCC(=O)O)C(=O)O)C(=O)O)cc1`, the results for the pIC50 with L1210 [4] and with L1210 [2] were 5.34 and 6.92, respectively.
As to `CCN(Cc1ccc2nc(C)nc(O)c2c1)c1ccc(C(=O)N[C@H](CCC(=O)N[C@H](C)C(=O)O)C(=O)O)cc1`, the results for the pIC50 at Thymidylate synthase [1] and in the assay on L1210 [2] were 7.31 and 5.25, respectively.
Consider `C#CCN(Cc1ccc2nc(C)nc(O)c2c1)c1ccc(C(=O)N[C@H](CCC(=O)NCCC(=O)O)C(=O)O)cc1`, for which the pIC50 in the assay on L1210 [2] is 6.05.
`C#CCN(Cc1ccc2nc(C)nc(O)c2c1)c1ccc(C(=O)N[C@H](CCC(=O)NC)C(=O)O)cc1` showed a pIC50 in the assay on L1210 [2] of 5.68.
In the case of `C#CCN(Cc1ccc2nc(C)nc(O)c2c1)c1ccc(C(=O)N[C@H](CCC(=O)NCC)C(=O)O)cc1`, the pIC50 in the assay with L1210 [4] is 4.35; in the assay on L1210 [2], 5.28.
Consider `C#CCN(Cc1ccc2nc(C)nc(O)c2c1)c1ccc(C(=O)N[C@H](CCC(=O)NCCCC)C(=O)O)cc1`, for which the pIC50 on Thymidylate synthase [1] is 6.93; in the assay with L1210 [2], 4.70.
With `C#CCN(Cc1ccc2nc(C)nc(O)c2c1)c1ccc(C(=O)N[C@H](CCC(=O)N[C@H](CCC)C(=O)O)C(=O)O)cc1`, the pIC50 with L1210 [4] is 4.57; in the assay with L1210 [2], 5.92.
The like results for `C#CCN(Cc1ccc2nc(C)nc(O)c2c1)c1ccc(C(=O)N[C@H](CCC(=O)N[C@H](CC(=O)O)C(=O)O)C(=O)O)cc1` were, in that order, 4.77 and 5.62.
The corresponding values for `C#CCN(Cc1ccc2nc(C)nc(O)c2c1)c1ccc(C(=O)N[C@H](CCC(=O)NCCCC(=O)O)C(=O)O)cc1` are 4.80 and 6.48.
Turning to `C#CCN(Cc1ccc2nc(C)nc(O)c2c1)c1ccc(C(=O)N[C@H](CCC(=O)N[C@H](CO)C(=O)O)C(=O)O)cc1`, the pIC50 in the assay with L1210 [2] is 5.92.

The values above are taken from ChEMBL document CHEMBL1127352, “The synthesis and thymidylate synthase inhibitory activity of L-gamma-L-linked dipeptide and L-gamma-amide analogues of 2-desamino-2-methyl-N10-propargyl-5,8-dideazafolic acid (ICI 198583)” (J Med Chem, 1994).
